# Assay results as given in ChEMBL document CHEMBL1128722, “Mechanism-based isocoumarin inhibitors for human leukocyte elastase. Effect of the 7-amino substituent and 3-alkoxy group in 3-alkoxy-7-amino-4-chloroisocoumarins on inhibitory potency” (J Med Chem, 1995).
# How the values were obtained:
# [1] = Half-life for hydrolysis was determined from kinetic constant.; assay type: ADME
# Procedure, shortened: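 Spontaneous hydrolysis in 0.1 M HEPES, 0.5 M NaCl, pH 7.5, 10% v/v DMSO final, 25 °C. Inhibitor added from 2.9–5.0 mM DMSO stock. Ring opening followed as absorbance decrease at 385 nm (ε385 = 3300 M⁻¹ cm⁻¹). Half-life from the first-order rate. Two determinations, standard errors ±15% or less.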
# [2] = biological target: T1, Neutrophil elastase (Homo sapiens) (UniProt P08246); test: Second order inactivation rate constant for inhibition of human leukocyte elastase.
# T1 sequence (whole entry): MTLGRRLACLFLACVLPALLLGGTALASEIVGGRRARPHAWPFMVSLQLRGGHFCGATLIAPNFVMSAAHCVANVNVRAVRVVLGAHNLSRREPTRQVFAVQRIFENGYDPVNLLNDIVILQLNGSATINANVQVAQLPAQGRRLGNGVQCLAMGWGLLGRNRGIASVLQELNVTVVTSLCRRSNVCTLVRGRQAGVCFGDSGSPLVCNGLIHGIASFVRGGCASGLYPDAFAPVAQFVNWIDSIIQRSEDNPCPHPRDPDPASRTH
# Procedure, shortened: (§1)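 Kitz–Wilson incubation method. Enzyme was preincubated with inhibitor (added in DMSO) in 0.1 M HEPES, 0.5 M NaCl, pH 7.5, at 25 °C. Aliquots were taken over time and diluted into pNA substrate: HLE MeO-Suc-Ala-Ala-Pro-Val-pNA (0.2–0.5 mM), PPE Suc-Ala-Ala-Ala-pNA, ChT and Cat G Suc-Val-Pro-Phe-pNA (0.4–0.5 mM). Release was read at 410 nm. kobs/[I] from ln(v0/vt) vs time. Mean of two determinations. Fast rates measured with equimolar inhibitor and enzyme.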
# [3] = biological target: T1, Neutrophil elastase (Homo sapiens); test: Inhibition of human leukocyte elastase.; procedure, shortened: as §1
# [4] = biological target: T2, Cathepsin G (Homo sapiens) (UniProt P08311); test: Inhibition of cathepsin G(Cat G) at 35-710 uM; procedure, shortened: as §1
# T2 sequence (whole entry): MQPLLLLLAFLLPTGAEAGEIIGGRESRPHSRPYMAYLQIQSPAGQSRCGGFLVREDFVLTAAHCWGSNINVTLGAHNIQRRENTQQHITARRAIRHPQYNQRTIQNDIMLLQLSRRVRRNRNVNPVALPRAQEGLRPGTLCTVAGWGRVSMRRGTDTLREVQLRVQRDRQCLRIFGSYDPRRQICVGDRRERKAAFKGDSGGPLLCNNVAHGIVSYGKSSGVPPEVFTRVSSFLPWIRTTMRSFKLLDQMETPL
# [5] = biological target: T1, Neutrophil elastase (Homo sapiens); test: The second order inactivation rate constant expressed as inhibition of human leukocyte elastase (HLE). Inhibitor concentrations were 0.07-710 uM; procedure, shortened: as §1
# [6] = biological target: T3, Chymotrypsin-like elastase family member 2A (Sus scrofa) (UniProt P08419); test: The second order inactivation rate constant expressed as inhibition of porcine pancreatic elastase (PPE).Inhibitor concentrations were 0.04-2.0 mM
# T3 sequence (whole entry): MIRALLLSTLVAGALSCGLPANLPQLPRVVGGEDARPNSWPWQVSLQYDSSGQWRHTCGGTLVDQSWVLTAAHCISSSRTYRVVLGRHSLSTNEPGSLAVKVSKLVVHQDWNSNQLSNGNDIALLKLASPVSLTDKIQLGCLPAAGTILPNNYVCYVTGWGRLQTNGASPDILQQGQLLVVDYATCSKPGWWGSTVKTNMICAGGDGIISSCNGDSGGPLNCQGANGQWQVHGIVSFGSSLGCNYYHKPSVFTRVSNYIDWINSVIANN
# [7] = biological target: T1, Neutrophil elastase (Homo sapiens); test: Inhibition of human leukocyte elastase(HLE) at 0.7-1.7 uM; procedure, shortened: as §1
# [8] = biological target: Chymotrypsinogen A (Bos taurus) (UniProt P00766); test: The second order inactivation rate constant was expressed as inhibition of chymotrypsin (ChT).Inhibitor concentrations were 360-570 uM; procedure, shortened: as §1
# [9] = biological target: T1, Neutrophil elastase (Homo sapiens); test: The second order inactivation rate constant was expressed as inhibition of human leukocyte elastase (HLE). Inhibitor concentrations were 0.4-4 uM; procedure, shortened: as §1
# [10] = biological target: T3, Chymotrypsin-like elastase family member 2A (Sus scrofa); test: The second order inactivation rate constant was expressed as inhibition of porcine pancreatic elastase (PPE).Inhibitor concentrations were 2-600 uM; procedure, shortened: as §1
# [11] = biological target: T2, Cathepsin G (Homo sapiens); test: Inhibition of cathepsin G at 35-710 uM; procedure, shortened: as §1
Compound,K obs / 1 [5] [M⁻¹ s⁻¹],K obs / 1 [6] [M⁻¹ s⁻¹],also measured
CCOc1oc(=O)c2cc(N)ccc2c1Cl,,,half-life [1]: 3.6 h; k obs / 1 [2]: 9400 M⁻¹ s⁻¹; [I] [3]: 4 µM
CC(C)(C)OC(=O)N[C@@H](Cc1ccccc1)C(=O)Nc1ccc2c(Cl)c(OCCBr)oc(=O)c2c1,146000,50,inhibition [4]: 19%
CCCOc1oc(=O)c2cc(NC(=O)CCC)ccc2c1Cl,,,k obs / 1 [7]: > 120000 M⁻¹ s⁻¹
CCCOc1oc(=O)c2cc(N)ccc2c1Cl,,,half-life [1]: 4.6 h; k obs / 1 [2]: 54000 M⁻¹ s⁻¹; [I] [3]: 2.6 µM
COc1oc(=O)c2cc(NC(=O)[C@H](Cc3c[nH]c4ccccc34)NC(=O)OC(C)(C)C)ccc2c1Cl,,,k obs / 1 [8]: 33 M⁻¹ s⁻¹; k obs / 1 [9]: 79000 M⁻¹ s⁻¹; k obs / 1 [10]: 5800 M⁻¹ s⁻¹
O=C(O)CCC(=O)N[C@@H](Cc1ccccc1)C(=O)Nc1ccc2c(Cl)c(OCCBr)oc(=O)c2c1,40000,1900,half-life [1]: 2.5 h
COC(=O)CCC(=O)Nc1ccc2c(Cl)c(OCCBr)oc(=O)c2c1,,1500,
C[C@H](NC(=O)Nc1ccc2c(Cl)c(OCCBr)oc(=O)c2c1)c1cccc2ccccc12,170000,40,
CCCOc1oc(=O)c2cc(NC(C)=O)ccc2c1Cl,,,k obs / 1 [7]: > 190000 M⁻¹ s⁻¹
CC(C)(C)OC(=O)N[C@H](Cc1ccccc1)C(=O)Nc1ccc2c(Cl)c(OCCBr)oc(=O)c2c1,160000,30,inhibition [4]: 19%
CCCOc1oc(=O)c2cc(NC(=O)[C@@H](NC(=O)OC(C)(C)C)C(C)C)ccc2c1Cl,,,k obs / 1 [7]: 64000 M⁻¹ s⁻¹
C[C@H](NC(=O)OC(C)(C)C)C(=O)N[C@@H](C)C(=O)Nc1ccc2c(Cl)c(OCCBr)oc(=O)c2c1,230000,1670,K obs / 1 [11]: 46 M⁻¹ s⁻¹
O=C(Cc1ccccc1)Nc1ccc2c(Cl)c(OCCBr)oc(=O)c2c1,480000,4950,K obs / 1 [11]: 70 M⁻¹ s⁻¹
CCCOc1oc(=O)c2cc(NC(=O)CCc3ccccc3)ccc2c1Cl,,,k obs / 1 [7]: > 250000 M⁻¹ s⁻¹
C[C@H](NC(=O)Nc1ccc2c(Cl)c(OCCBr)oc(=O)c2c1)c1ccccc1,> 440000,9900,K obs / 1 [11]: 77 M⁻¹ s⁻¹
O=C(NCc1ccccc1)Nc1ccc2c(Cl)c(OCCBr)oc(=O)c2c1,480000,3010,inhibition [4]: 23%
CC(=O)Nc1ccc2c(Cl)c(OCCCBr)oc(=O)c2c1,24400,24,K obs / 1 [11]: 170 M⁻¹ s⁻¹
O=C(Cc1ccccc1)Nc1ccc2c(Cl)c(OCCCBr)oc(=O)c2c1,32400,28,inhibition [4]: 28%
O=C(N[C@@H](Cc1ccccc1)C(=O)Nc1ccc2c(Cl)c(OCCBr)oc(=O)c2c1)c1ccccc1,30000,11,
C[C@@H](NC(=O)Nc1ccc2c(Cl)c(OCCBr)oc(=O)c2c1)c1cccc2ccccc12,310000,20,half-life [1]: > 48 h
O=C(CCc1ccccc1)Nc1ccc2c(Cl)c(OCCBr)oc(=O)c2c1,,11,
CC(Br)COc1oc(=O)c2cc(N)ccc2c1Cl (configuration not stated),24000,62,K obs / 1 [11]: 150 M⁻¹ s⁻¹
Cc1ccc(C(=O)N[C@@H](Cc2ccccc2)C(=O)Nc2ccc3c(Cl)c(OCCBr)oc(=O)c3c2)cc1,49000,32,
CCCOc1oc(=O)c2cc(NC(=O)OCC)ccc2c1Cl,,,k obs / 1 [7]: > 180000 M⁻¹ s⁻¹
CC(C)COc1oc(=O)c2cc(N)ccc2c1Cl,,,k obs / 1 [2]: 2700 M⁻¹ s⁻¹; [I] [3]: 50 µM
O=C(Nc1ccccc1)Nc1ccc(C(=O)NC(Cc2ccccc2)C(=O)Nc2ccc3c(Cl)c(OCCBr)oc(=O)c3c2)cc1 (configuration not stated),6100,130,
O=C(Nc1ccc2c(Cl)c(OCCBr)oc(=O)c2c1)Nc1cccc2ccccc12,390000,76,inhibition [4]: 22%
